# Laboratory results: ChEMBL document CHEMBL1122048, “Adriamycin analogues. Preparation of 9,10-anhydrodaunorubicin, 9,10-anhydroadriamycin, and some related compounds” (1982)
# System: CCRF-CEM
# Test: In vitro growth inhibitory activity against CCRF-CEM (human lymphoblastic leukemic) cells.
# Assay type: functional
# Settings: read-out: ID50 (the source's name)
# Summary of the method: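 Human lymphoblastic leukemia CCRF-CEM cultures exposed to drug for 48 h. The value is the concentration inhibiting culture growth by 50% relative to untreated controls.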
row,IC50 [nM],SMILES
1,10000,COc1cccc2c1C(=O)c1c(O)c3c(c(O)c1C2=O)C=C(C(C)=O)C[C@@H]3O
2,4710,CCCCC(=O)OCC(=O)[C@@H]1Cc2c(O)c3c(c(O)c2[C@@H](OC2CC(NC(=O)C(F)(F)F)C(O)C(C)O2)C1)C(=O)c1c(OC)cccc1C3=O (stereo partly drawn)
3,> 10000,COc1cccc2c1C(=O)c1c(O)c3c(c(O)c1C2=O)C=C(C(C)=O)CC3
4,230,CCCCC(=O)OCC(=O)[C@]1(O)Cc2c(O)c3c(c(O)c2[C@@H](OC2CC(NC(=O)C(F)(F)F)C(O)C(C)O2)C1)C(=O)c1c(OC)cccc1C3=O (stereo partly drawn)
5,> 10000,COc1cccc2c1C(=O)c1c(O)c3c(c(O)c1C2=O)C[C@@H](C(C)=O)CC3
6,> 5000,COc1ccc(C(OCC(=O)C2=Cc3c(O)c4c(c(O)c3[C@@H](OC3CC(NC(=O)C(F)(F)F)C(O)C(C)O3)C2)C(=O)c2c(OC)cccc2C4=O)(c2ccccc2)c2ccccc2)cc1 (stereo partly drawn)
7,2310,COc1cccc2c1C(=O)c1c(O)c3c(c(O)c1C2=O)C=C(C(=O)CO)C[C@@H]3OC1CC(N)C(O)C(C)O1 (stereo partly drawn)
8,> 5000,COc1ccc(C(OCC(=O)C2=Cc3c(O)c4c(c(O)c3[C@@H](OC3CC(N)C(O)C(C)O3)C2)C(=O)c2c(OC)cccc2C4=O)(c2ccccc2)c2ccccc2)cc1 (stereo partly drawn)
9,2700,CCCCC(=O)OCC(=O)C1=Cc2c(O)c3c(c(O)c2[C@@H](OC2CC(NC(=O)C(F)(F)F)C(O)C(C)O2)C1)C(=O)c1c(OC)cccc1C3=O (stereo partly drawn)
10,3950,COc1cccc2c1C(=O)c1c(O)c3c(c(O)c1C2=O)CC(C(C)=O)C[C@@H]3OC1CC(NC(=O)C(F)(F)F)C(O)C(C)O1 (stereo partly drawn)
11,2560,COc1cccc2c1C(=O)c1c(O)c3c(c(O)c1C2=O)C=C(C(C)=O)C[C@@H]3OC1CC(NC(=O)C(F)(F)F)C(O)C(C)O1 (stereo partly drawn)
12,40,COc1cccc2c1C(=O)c1c(O)c3c(c(O)c1C2=O)C[C@@](O)(C(C)=O)C[C@@H]3O[C@H]1C[C@H](N)[C@H](O)[C@H](C)O1 [DAUNORUBICIN]
13,66,COc1cccc2c1C(=O)c1c(O)c3c(c(O)c1C2=O)C[C@@](O)(C(=O)CO)C[C@@H]3O[C@H]1C[C@H](N)[C@H](O)[C@H](C)O1 [DOXORUBICIN]
